The source of these data is ChEMBL document CHEMBL2311356, “The effect of 17-N substituents on the activity of the opioid κ receptor in nalfurafine derivatives” (Bioorg Med Chem Lett, 2013).

For one experiment, the target named is Mu-type opioid receptor (Mus musculus, UniProt P42866). Kind of experiment: Displacement of [3H]DAMGO from mu opioid receptor in mouse whole brain membranes without cerebellum after 1 hr by liquid scintillation counting analysis. In kind it is cell membranes, Membrane. In outline:
(§1)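 Radioligand displacement from membranes used [³H]DAMGO for μ and [³H]DPDPE for δ, both on mouse whole brain without cerebellum. For κ it used [³H]U-69,593 on guinea pig cerebellum. Values are means of three samples.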

Experiment [1] has as its target T1, Kappa-type opioid receptor (Homo sapiens, UniProt P41145). The experiment in a line: Agonist activity at human recombinant kappa opioid receptor expressed in CHO cells after 2 hrs by [35S]-GTPgammaS binding assay. In kind it is functional, cell-based. In outline:
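CHO cell membranes carrying the recombinant human κ receptor were incubated with [³⁵S]GTPγS, GDP and the test agent. Values are means of four samples.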

Experiment [2] has as its target Kappa-type opioid receptor (Cavia porcellus, UniProt P41144). Kind of experiment: Displacement of [3H]U69593 from kappa opioid receptor in guinea pig cerebellum after 1 hr by liquid scintillation counting analysis. The gist of the method: as §1
For orientation: Loss of bound radioactivity is the signal in a displacement assay; it reports binding, not function.

Experiment [3] is described as follows: Selectivity ratio of Ki for delta opioid receptor in mouse whole brain membranes without cerebellum to Ki for kappa opioid receptor in guinea pig cerebellum. In kind it is cell membranes.
Experiment [4] has as its target Delta-type opioid receptor (Mus musculus, UniProt P32300). Kind of experiment: Displacement of [3H]DPDPE from delta opioid receptor in mouse whole brain membranes without cerebellum after 1 hr by liquid scintillation counting analysis. In kind it is cell membranes, Membrane. In outline: as §1
For experiment [5], the target named is T1, Kappa-type opioid receptor. The experiment in a line: Agonist activity at human recombinant kappa opioid receptor expressed in CHO cells after 2 hrs by [35S]-GTPgammaS binding assay relative to control. In kind it is functional, cell-based. In outline:
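CHO cell membranes carrying the recombinant human κ receptor were incubated with [³⁵S]GTPγS, GDP and the test agent. U-69,593 served as the reference κ agonist. Values are means of four samples.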
For orientation: Binding of GTPγS marks nucleotide exchange on a G protein.

Experiment [6] can be described thus: Selectivity ratio of Ki for mu opioid receptor in mouse whole brain membranes without cerebellum to Ki for kappa opioid receptor in guinea pig cerebellum. In kind it is cell membranes.

A word on the Ki: it is a dissociation constant, usually derived from enzyme kinetics or from competition with a known ligand. High values mean weaker binding, low ones tighter binding. The EC50 is the midpoint of the concentration-response curve. As a reminder, the Emax is the size of the effect at its maximum, as opposed to the concentration needed.

T1 sequence (P41145 whole entry): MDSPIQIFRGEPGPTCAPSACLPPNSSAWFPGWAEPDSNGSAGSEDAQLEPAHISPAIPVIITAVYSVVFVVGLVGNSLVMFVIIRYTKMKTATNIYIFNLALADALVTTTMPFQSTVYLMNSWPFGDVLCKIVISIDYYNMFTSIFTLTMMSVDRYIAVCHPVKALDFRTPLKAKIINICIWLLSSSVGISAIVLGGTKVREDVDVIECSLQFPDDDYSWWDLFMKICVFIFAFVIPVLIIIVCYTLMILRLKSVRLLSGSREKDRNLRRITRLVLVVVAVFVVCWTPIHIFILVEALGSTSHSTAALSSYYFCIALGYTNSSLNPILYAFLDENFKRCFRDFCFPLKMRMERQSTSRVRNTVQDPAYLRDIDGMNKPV
Sequence of Kappa-type opioid receptor (Cavia porcellus, UniProt P41144) (P41144 whole entry): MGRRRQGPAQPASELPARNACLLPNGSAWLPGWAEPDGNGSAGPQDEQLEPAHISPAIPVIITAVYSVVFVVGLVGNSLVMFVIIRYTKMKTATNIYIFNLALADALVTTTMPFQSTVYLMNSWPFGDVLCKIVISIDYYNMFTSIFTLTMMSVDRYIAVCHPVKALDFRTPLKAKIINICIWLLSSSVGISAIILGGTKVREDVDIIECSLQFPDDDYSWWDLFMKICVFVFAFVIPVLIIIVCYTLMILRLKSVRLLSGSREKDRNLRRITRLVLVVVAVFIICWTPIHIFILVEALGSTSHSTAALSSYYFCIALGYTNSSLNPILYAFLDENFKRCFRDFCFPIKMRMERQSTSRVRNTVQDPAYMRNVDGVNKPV
Sequence of Delta-type opioid receptor (P32300 whole entry): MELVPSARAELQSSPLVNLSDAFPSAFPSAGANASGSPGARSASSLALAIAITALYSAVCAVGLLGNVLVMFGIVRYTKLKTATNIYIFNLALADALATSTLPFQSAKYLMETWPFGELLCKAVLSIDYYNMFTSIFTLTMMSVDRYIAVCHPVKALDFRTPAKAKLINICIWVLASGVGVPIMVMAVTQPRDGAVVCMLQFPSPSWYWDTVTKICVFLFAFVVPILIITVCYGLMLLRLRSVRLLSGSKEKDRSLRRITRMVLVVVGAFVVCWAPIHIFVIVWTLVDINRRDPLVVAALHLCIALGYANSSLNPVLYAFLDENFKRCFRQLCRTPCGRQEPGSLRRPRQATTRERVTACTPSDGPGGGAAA
Sequence of Mu-type opioid receptor (P42866 whole entry): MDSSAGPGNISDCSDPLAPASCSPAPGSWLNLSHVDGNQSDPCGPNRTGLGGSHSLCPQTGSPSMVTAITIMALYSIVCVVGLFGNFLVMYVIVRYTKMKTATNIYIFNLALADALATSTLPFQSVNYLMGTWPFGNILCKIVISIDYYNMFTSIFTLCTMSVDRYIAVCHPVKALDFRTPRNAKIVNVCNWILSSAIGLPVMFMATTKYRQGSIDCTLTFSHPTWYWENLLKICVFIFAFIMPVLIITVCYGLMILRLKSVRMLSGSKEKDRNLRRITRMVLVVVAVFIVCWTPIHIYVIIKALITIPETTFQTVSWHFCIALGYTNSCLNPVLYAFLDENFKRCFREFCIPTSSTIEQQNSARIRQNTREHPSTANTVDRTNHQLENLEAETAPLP

With `CCN1CC[C@H]2c3c(ccc(O)c3O)C[C@@H]1[C@]2(O)CCCN(C)C(=O)/C=C/c1ccoc1`, the results for the Ki (on Mu-type opioid receptor; in experiment [2]; in experiment [4]) were 11 nM, 0.625 nM and 512 nM, respectively. In experiment [1], the concentration giving a half-maximal response (EC50) came out at 3.79 nM. The Ratio Ki in experiment [3] was 818; in experiment [6] it was 17.6. The Emax in experiment [5] was found to be 97.4%.

In the case of `CN(C(=O)/C=C/c1ccoc1)[C@@H]1CC[C@@]2(O)[C@H]3Cc4ccc(O)c5c4[C@@]2(CCN3CC2CC2)[C@H]1O5`, in experiment [5], the Emax came to 98.1%.

Regarding `CN(CCC[C@]1(O)[C@H]2CCN(C)[C@@H]1Cc1ccc(O)c(O)c12)C(=O)/C=C/c1ccoc1`, the Ki on Mu-type opioid receptor worked out at 2.77 nM; in experiment [2], 0.735 nM; in experiment [4] it was 35.7 nM. For the same compound, the EC50 in experiment [1] is 11.3 nM. For the same compound, the Ratio Ki in experiment [3] amounted to 48.6; in experiment [6] it was 3.77. In experiment [5], the Emax was 90.4%.

Consider `CC(C)CN1CC[C@H]2c3c(ccc(O)c3O)C[C@@H]1[C@]2(O)CCCN(C)C(=O)/C=C/c1ccoc1`, for which the Ki on Mu-type opioid receptor stood at 46.2 nM; in experiment [2], 0.59 nM; in experiment [4], 514 nM. Moreover, the concentration giving a half-maximal response (EC50) in experiment [1] amounted to 8.07 nM. In addition, the Ratio Ki was 872 in experiment [3] and 78.4 in experiment [6]. In addition, in experiment [5], the Emax is 99.5%.

Regarding `CN(CCC[C@]1(O)[C@H]2CCN(CC(F)F)[C@@H]1Cc1ccc(O)c(O)c12)C(=O)/C=C/c1ccoc1`, the Ki is > 1000 nM at Mu-type opioid receptor, 2.19 nM in experiment [2] and > 1000 nM in experiment [4]. For the same compound, the EC50 in experiment [1] amounted to 22.4 nM. In addition, the Emax in experiment [5] was 101%.

In the case of `CN(CCC[C@]1(O)[C@H]2CCN(CCF)[C@@H]1Cc1ccc(O)c(O)c12)C(=O)/C=C/c1ccoc1`, the results for the Ki (at Mu-type opioid receptor; in experiment [2]; in experiment [4]) were 8.39 nM, 0.507 nM and > 1000 nM, respectively. In addition, the EC50 in experiment [1] was found to be 2.23 nM. Besides, the Emax in experiment [5] worked out at 95.2%. Besides, the Ratio Ki in experiment [6] was 16.6.

Take `CN(CCC[C@]1(O)[C@H]2CCN(CC(F)(F)F)[C@@H]1Cc1ccc(O)c(O)c12)C(=O)/C=C/c1ccoc1`: the Ki at Mu-type opioid receptor is > 1000 nM; in experiment [2], 4.58 nM; in experiment [4] it was > 1000 nM. For the same compound, the EC50 in experiment [1] stood at 32.2 nM. In experiment [5], the Emax is 89%.

Consider `CCCN1CC[C@H]2c3c(ccc(O)c3O)C[C@@H]1[C@]2(O)CCCN(C)C(=O)/C=C/c1ccoc1`, for which the Ki at Mu-type opioid receptor was 19.2 nM; in experiment [2], 0.328 nM; in experiment [4], 176 nM. Besides, the EC50 in experiment [1] stood at 2.72 nM. Moreover, the Ratio Ki in experiment [3] stood at 537; in experiment [6] it was 58.4. Also, the Emax in experiment [5] came out at 86.5%.
